The values that follow come from ChEMBL document CHEMBL4376874, “Discovery of Potent and Selective Epidermal Growth Factor Receptor (EGFR) Bifunctional Small-Molecule Degraders” (J Med Chem, 2020).

The source made the active and inactive calls. The rule behind the calls is not given here.

In series [1] the test system is Protein cereblon/Epidermal growth factor receptor (Homo sapiens), P00533+Q96SW2 [L858R]. Put plainly: Protac activity at CRBN/EGFR L858R mutant in human H3255 cells assessed as induction of EGFR degradation at >=50 nM treated 8 hrs post serum starvation measured after 16 hrs by Western blot analysis relative to control. The format is cell-based. The method in brief: (§1)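 Cultured to 80% confluence in RPMI/1640 with 20% FBS at 37 °C and 5% CO2, then switched to serum-free medium for 8 h. Degraders were added over a concentration range up to 10 μM for 16 h, with gefitinib at 1 μM as reference. Lysates in Laemmli buffer were immunoblotted for EGFR, p-EGFR and p-AKT. DC50 came from band quantification by nonlinear regression (variable slope).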
In general terms: A western blot detects proteins with antibodies after separation by electrophoresis.

Series [2] has as its system Protein cereblon/Epidermal growth factor receptor (Homo sapiens), P00533+Q96SW2 [UNDEFINED MUTATION]. Nature of the series: Protac activity at CRBN/EGFR exon 19 deletion mutant in human HCC827 cells assessed as induction of EGFR degradation at 10 uM treated 8 hrs post serum starvation measured after 16 hrs by Western blot analysis relative to control. Type of series: cell-based. In a few lines: as §1

For series [3] the test system is unchanged. Nature of the series: Protac activity at CRBN/EGFR exon 19 deletion mutant in human HCC827 cells assessed as reduction in EGFR autophosphorylation up to 10 uM treated 8 hrs post serum starvation measured after 16 hrs by Western blot analysis. The format is cell-based. In a few lines:
as §1

Series [4] concerns the target T1, Epidermal growth factor receptor (Homo sapiens, UniProt P00533). Put plainly: Induction of wild-type EGFR degradation in human OVCAR8 cells at up to 10 uM treated 8 hrs post serum starvation measured after 16 hrs by Western blot analysis. Type of series: cell-based.
Series [5] deals with T1, Epidermal growth factor receptor. Nature of the series: Induction of wild-type EGFR degradation in human H1299 cells at up to 10 uM treated 8 hrs post serum starvation measured after 16 hrs by Western blot analysis. Type of series: cell-based.
The subject of series [6] is Protein cereblon/Epidermal growth factor receptor (Homo sapiens), P00533+Q96SW2 [L858R]. Put plainly: Protac activity at CRBN/EGFR L858R mutant in human H3255 cells assessed as induction of EGFR degradation at 100 nM measured after 8 hrs in presence of negative control MS154N by Western blot analysis. Type of series: cell-based.
The test system is the same in series [7]. Nature of the series: Protac activity at CRBN/EGFR L858R mutant in human H3255 cells assessed as induction of EGFR degradation at 100 nM measured after 8 hrs in presence of EGFR inhibitor gefitinib by Western blot analysis. Type of series: cell-based.
Series [8] has the same test system. Nature of the series: Reversible protac activity at CRBN/EGFR L858R mutant in human H3255 cells assessed as recovery of EGFR phosphorylation at 100 nM preincubated for 12 hrs followed by compound washout and measured up to 48 hrs by Western blot analysis. The format is cell-based. The method in brief:
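Cells were serum-starved 8 h, then given degrader for 12 h. They were washed three times with PBS and harvested at the indicated time points after washout. EGFR, p-EGFR and p-AKT were read by Western blot.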

For another series, the system named is NCI-H3255. Put plainly: Antiproliferative activity against human H3255 cells measured after 3 days by CCK8 assay. Type of series: functional, cell-based. In a few lines: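 H3255 cells seeded 4000/well the night before, then exposed to serial dilutions for 3 days. Growth read by Cell Counting Kit-8; three independent experiments. IC50 from nonlinear regression (log inhibitor vs response, variable slope).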
(Tetrazolium dyes change colour on reduction, which living cells bring about.)

For another series, the system named is HCC827. Nature of the series: Down regulation of SLC30A7 expression in human HCC827 cells at 100 nM measured after 16 hrs by LC-MS analysis. Type of series: functional, cell-based. The method in brief:
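HCC-827 cells serum-starved 8 h, then treated at 100 nM for 16 h. Collected for label-free quantitative LC–MS proteomics; LFQ intensity compared between treated and control groups; three independent experiments.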

Chain of Protein cereblon/Epidermal growth factor receptor (Homo sapiens), P00533+Q96SW2 [UNDEFINED MUTATION] (P00533 whole entry, looked up, stated change not applied): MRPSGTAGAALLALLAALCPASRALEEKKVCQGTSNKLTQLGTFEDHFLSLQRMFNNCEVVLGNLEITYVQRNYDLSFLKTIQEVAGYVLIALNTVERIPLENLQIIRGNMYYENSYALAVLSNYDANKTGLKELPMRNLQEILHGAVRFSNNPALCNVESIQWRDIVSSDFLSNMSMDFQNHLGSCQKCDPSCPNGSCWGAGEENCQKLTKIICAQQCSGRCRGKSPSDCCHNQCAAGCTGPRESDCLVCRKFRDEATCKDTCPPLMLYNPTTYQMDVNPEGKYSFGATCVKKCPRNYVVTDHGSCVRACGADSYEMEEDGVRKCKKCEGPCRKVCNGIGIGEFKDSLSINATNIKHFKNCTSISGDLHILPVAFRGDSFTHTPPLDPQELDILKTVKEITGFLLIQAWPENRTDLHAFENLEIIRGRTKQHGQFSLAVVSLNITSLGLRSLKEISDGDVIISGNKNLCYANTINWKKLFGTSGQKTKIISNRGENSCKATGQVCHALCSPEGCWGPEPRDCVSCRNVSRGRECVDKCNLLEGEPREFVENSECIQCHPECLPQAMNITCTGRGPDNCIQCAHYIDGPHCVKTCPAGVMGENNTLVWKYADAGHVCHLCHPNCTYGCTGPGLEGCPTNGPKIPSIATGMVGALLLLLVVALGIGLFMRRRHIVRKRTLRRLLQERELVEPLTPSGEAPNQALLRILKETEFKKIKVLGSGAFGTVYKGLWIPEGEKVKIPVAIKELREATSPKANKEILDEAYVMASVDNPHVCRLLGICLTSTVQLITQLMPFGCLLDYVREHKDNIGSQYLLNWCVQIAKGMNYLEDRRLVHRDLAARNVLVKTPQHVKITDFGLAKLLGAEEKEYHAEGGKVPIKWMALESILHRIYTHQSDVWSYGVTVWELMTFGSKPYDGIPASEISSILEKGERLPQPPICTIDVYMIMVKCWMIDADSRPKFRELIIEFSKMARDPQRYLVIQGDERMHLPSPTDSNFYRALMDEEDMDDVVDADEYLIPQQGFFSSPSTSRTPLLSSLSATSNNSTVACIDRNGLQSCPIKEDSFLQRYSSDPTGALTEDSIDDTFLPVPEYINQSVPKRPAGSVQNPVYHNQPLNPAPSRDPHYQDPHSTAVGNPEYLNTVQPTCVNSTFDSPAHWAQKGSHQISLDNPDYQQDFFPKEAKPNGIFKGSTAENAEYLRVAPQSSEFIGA
Chain of Protein cereblon/Epidermal growth factor receptor (Homo sapiens), P00533+Q96SW2 [UNDEFINED MUTATION] (Q96SW2 whole entry, looked up, stated change not applied): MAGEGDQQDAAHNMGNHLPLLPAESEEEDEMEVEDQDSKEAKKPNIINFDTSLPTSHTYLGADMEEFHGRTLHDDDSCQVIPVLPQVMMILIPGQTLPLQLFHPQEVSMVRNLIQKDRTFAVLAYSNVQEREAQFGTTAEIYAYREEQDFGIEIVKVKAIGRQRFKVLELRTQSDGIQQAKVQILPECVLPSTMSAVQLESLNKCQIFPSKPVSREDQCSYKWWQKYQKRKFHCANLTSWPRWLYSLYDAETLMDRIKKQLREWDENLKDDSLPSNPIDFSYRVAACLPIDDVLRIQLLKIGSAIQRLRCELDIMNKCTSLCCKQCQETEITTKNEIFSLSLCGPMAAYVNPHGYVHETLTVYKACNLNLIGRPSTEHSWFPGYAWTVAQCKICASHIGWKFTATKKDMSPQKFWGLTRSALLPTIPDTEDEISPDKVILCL
T1 sequence (P00533 whole entry): as the sequence (P00533 whole entry, looked up, stated change not applied) above

For the compound `COc1cc2ncnc(Nc3ccc(F)c(Cl)c3)c2cc1OCCCN1CCN(CCC(=O)NCCCCCCCCOc2cccc3c2C(=O)N(C2CCC(=O)NC2=O)C3=O)CC1` (stereo not given), in series [1], the %max was greater than 95%. Moreover, the result in [2], in [6] and in series [7] was inactive. Moreover, the result (in series [3]; in series [8]; with NCI-H3255; in the series on HCC827) was Active. For the same compound, the Activity result in series [4] and in [5] was “Not Active” in each case.
